Source: PubChem (Broad Institute)
Sampled rows, rich in hits. Any-hit rate of the full collection: about 3.1%.
Beta apoptosis: blocks beta cell apoptosis; 0.8% of 300,000 active; protection from apoptosis, % (no concentration beside the values); INS-1E cytokine-induced death, ATP luminescence, 48 h; percent of positive-control rescue, neutral wells zero;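 active means Every replicate reaches about 75%, or at least half do and their mean reaches it too, limit read from the data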;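 further: 0% = cytokine-treated negative control wells and 100% = positive control rescue; higher means more ATP so stronger rescue from cytokine killing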
Calb FLC: C. albicans growth modulation with fluconazole. growth inhibition, % (test concentration not listed). C. albicans CaCi-2 (fluconazole-resistant clinical isolate) + fluconazole, Alamar Blue growth, 48 h. 0.57% of 300,000 active;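 active means growth inhibition above about 58% in most replicates, limit read from the data, passing the limit was not always enough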;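 further: all wells also contain fluconazole at 8 µg/ml as a sub-toxic cotreatment; 0% = median of DMSO wells and 100% = median of geldanamycin control wells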
HIF activator: HIF pathway transcriptional activation. AID 1910. 0.32% of 300,000 active. activation, % at 7.5 µM (by protocol). U2OS HRE-luciferase reporter, luminescence; normalized: DMSO 0%, desferrioxamine 100%;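 active means mean activation of at least 10% of the iron chelator positive control signal, with at least half of replicates also reaching 10%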
CSC inhib: blocks cancer stem cells | cancer stem cell-like cells viability, luminescence | inhibition, % at 7.5 µM | 1.1% of 300,000 active; in the data active means inhibition above about 75%; tested in HMLE shEcad cells
T cruzi inh: T. cruzi replication inhibition; 1.4% of 300,000 active; inhibition, % (test concentration not listed); T. cruzi beta-gal in NIH3T3, luminescence, 90 h; AID 1885;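 active means mean inhibition across valid replicates above about 55%, limit read from the data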;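 further: signal also drops with host cell toxicity which is not excluded here; 0% = plate median of DMSO wells and 100% = zero luminescence signal; higher percent means less beta-gal luminescence so fewer parasites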
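System: NIH/3T3 fibroblasts plus reporter T. cruzi. Medium: DMEM plus 2% FBS. Probe or stimulus: 5000 reporter trypomastigotes per well. Compound: single 50 nL compound addition per well in DMSO. Incubation: co-culture of at least 90 h after 3 h attachment. Detection: GalScreen β-gal luminescence, detergent lysis, 60 min. Evaluation: parasite load inhibition, %.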
PolyA inh: inhibitors of polyadenylation in S. cerevisiae | S. cerevisiae SKY197-pL101 polyadenylation reporter, beta-gal luminescence; efflux-impaired pdr1/pdr3 knockout yeast; score 100 = 6 SD above DMSO | activity score, % at 12 µM | 0.02% of 300,000 active | AID 1875;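 active means lowest replicate activity score at least 50, where 100 means six control SD above control mean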;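 further: yeast exposed to compound for 9 h at 30 °C; higher score means more reporter readthrough which indicates perturbed polyadenylation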
The depositor's hits bear a star.

CCN(CC)c1ccc(/C=N/Nc2nc(C)cc(=O)[nH]2)c(O)c1 was read as Beta apoptosis 61, Calb FLC 102*, HIF activator 57*, CSC inhib 17, T cruzi inh 42 and PolyA inh 7.
Screening O=C(Nc1ccc2c(c1)OCO2)NC1CCN(Cc2ccccc2)CC1 returned Beta apoptosis 0, Calb FLC 0, HIF activator 1, CSC inhib -6, T cruzi inh 56* and PolyA inh 11.
For c1ccc(COc2ccc(-c3sc(Nc4ccccc4)n[n+]3-c3ccccc3)cc2)cc1 the results were Beta apoptosis 65, Calb FLC 5, HIF activator -4, CSC inhib 18, T cruzi inh 32 and PolyA inh 7.
COc1ccc(NC(=O)c2cc(-c3cccnc3)nc3c(C)c(C)ccc23)c(OC)c1 was read as Beta apoptosis 11, Calb FLC 15, HIF activator 0, CSC inhib 2, T cruzi inh 56* and PolyA inh -7.
Screening CC(=O)N(Cc1ccc(F)cc1)C1=C(NCCc2ccccc2)C(=O)c2ccccc2C1=O returned Beta apoptosis 106*, Calb FLC 87*, HIF activator -2, CSC inhib -9, T cruzi inh 39 and PolyA inh -23.
`CCN(CC)c1ccc(C=Nc2cccc(S(=O)(=O)N3CCOCC3)c2)c(O)c1` gave Beta apoptosis -4 and CSC inhib -10.
Screening COc1cccc(OCc2cc(C(=O)N(Cc3ccccc3)CC3CC3)no2)c1 returned Beta apoptosis -3, Calb FLC 1, HIF activator 0, CSC inhib 16, T cruzi inh 19 and PolyA inh -16.
For Cc1nn(C)c(C(=O)Nc2ccc(S(=O)(=O)NC34CC5CC(CC(C5)C3)C4)cc2)c1Br the results were Beta apoptosis 36, Calb FLC 1, HIF activator -1, T cruzi inh 59* and PolyA inh -24.
Screening O=C(CN1CCN(c2ccccc2O)CC1)Nc1cccnc1Cl returned Beta apoptosis 5, Calb FLC 12, HIF activator 0, CSC inhib -5, T cruzi inh -6 and PolyA inh -7.
For Cc1nc(N2CCCCC2)c(C#N)c(C)c1[N+](=O)[O-] the results were Beta apoptosis -2, Calb FLC -10, HIF activator -1, CSC inhib -1, T cruzi inh 10 and PolyA inh -25.
Screening COc1cccc(CNC(=O)N[C@@H](C)C(=O)O)c1 returned Beta apoptosis -8, Calb FLC 5, CSC inhib -16, T cruzi inh 10 and PolyA inh 6.
CC(=O)N1CCc2cc(S(=O)(=O)NCCC(=O)NC3CCCCCC3)ccc21 was read as Beta apoptosis 3, Calb FLC 6, HIF activator 1, CSC inhib -9, T cruzi inh -9 and PolyA inh 7.
`O=C(/C=C/c1ccncc1)c1ccc2c(c1)OCCO2` gave Beta apoptosis 23, Calb FLC 67*, HIF activator 1, CSC inhib 15, T cruzi inh 2 and PolyA inh 2.
`CCN(CC(=O)NCc1cccs1)C(=O)CCCOc1ccc(C(C)(C)C)cc1` gave Beta apoptosis 0.
Screening OC(COCc1ccccc1)CN1CCN(Cc2ccc3c(c2)OCO3)CC1 (stereo unspecified) returned Beta apoptosis -2, Calb FLC -33, HIF activator 0, T cruzi inh 21 and PolyA inh -3.
For Cc1ccc(S(=O)(=O)c2ccc(C)cc2)cc1 the results were Beta apoptosis 0, Calb FLC 6, HIF activator 0, CSC inhib -9, T cruzi inh 6 and PolyA inh -4.
`Cc1ccc(S(=O)(=O)NCC(=O)NCCc2c[nH]c3ccccc23)cc1C` gave Beta apoptosis -9, Calb FLC 23, HIF activator 0, CSC inhib -4, T cruzi inh -7 and PolyA inh 10.
Screening CN1CC(c2ccccc2)C2(SC(=S)N(Cc3ccco3)C2=O)C12C(=O)Nc1ccccc12 (stereo unspecified) returned Beta apoptosis 4, Calb FLC -7, HIF activator 0, CSC inhib 104*, T cruzi inh 41 and PolyA inh -5.
